Reference: paper PMC4120670 (Kidney International, 2014)

Experiments:
OAT2 [1] = target: T1, OAT2 (Homo sapiens, UniProt Q9Y694); assay: Inhibition of OAT2 transport of 3′,5′-cyclic GMP; format: cell-based
T1 sequence (Q9Y694 1-548): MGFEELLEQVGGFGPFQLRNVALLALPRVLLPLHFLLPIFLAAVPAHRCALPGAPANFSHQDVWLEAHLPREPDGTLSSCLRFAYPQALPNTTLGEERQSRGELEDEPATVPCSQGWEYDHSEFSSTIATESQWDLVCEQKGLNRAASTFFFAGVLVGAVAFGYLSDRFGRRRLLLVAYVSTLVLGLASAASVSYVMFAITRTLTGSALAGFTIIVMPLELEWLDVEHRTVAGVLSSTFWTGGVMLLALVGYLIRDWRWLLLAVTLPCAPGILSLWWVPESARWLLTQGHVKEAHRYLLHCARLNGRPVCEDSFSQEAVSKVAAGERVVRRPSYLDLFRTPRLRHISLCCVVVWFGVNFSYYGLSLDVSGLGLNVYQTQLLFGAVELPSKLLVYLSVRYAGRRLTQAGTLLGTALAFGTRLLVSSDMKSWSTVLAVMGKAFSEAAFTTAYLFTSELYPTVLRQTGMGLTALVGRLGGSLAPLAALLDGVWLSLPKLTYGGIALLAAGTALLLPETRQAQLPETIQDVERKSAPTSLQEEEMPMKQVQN

OCT2 = target: T2, OCT2 (Homo sapiens, UniProt O15244); assay: Inhibition of OCT2 transport of tetraethylammonium; format: cell-based
T2 sequence (O15244 1-555): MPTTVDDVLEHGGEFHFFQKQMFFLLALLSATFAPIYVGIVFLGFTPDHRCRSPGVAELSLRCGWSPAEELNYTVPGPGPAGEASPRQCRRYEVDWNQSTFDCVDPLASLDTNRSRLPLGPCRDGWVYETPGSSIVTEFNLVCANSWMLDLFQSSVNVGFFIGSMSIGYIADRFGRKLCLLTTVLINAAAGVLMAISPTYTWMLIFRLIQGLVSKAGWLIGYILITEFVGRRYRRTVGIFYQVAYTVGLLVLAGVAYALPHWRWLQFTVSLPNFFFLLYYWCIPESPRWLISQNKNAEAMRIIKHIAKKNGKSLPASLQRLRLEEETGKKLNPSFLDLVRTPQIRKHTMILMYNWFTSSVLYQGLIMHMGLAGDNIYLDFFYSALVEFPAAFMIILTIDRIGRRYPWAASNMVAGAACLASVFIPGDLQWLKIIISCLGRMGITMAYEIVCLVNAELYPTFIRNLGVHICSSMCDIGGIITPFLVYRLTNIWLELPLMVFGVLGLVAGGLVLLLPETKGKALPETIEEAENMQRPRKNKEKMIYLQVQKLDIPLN

OCT3 = target: T3, OCT3 (Homo sapiens, UniProt O75751); assay: Inhibition of OCT3 transport of 1-methyl-4-phenylpyridinium; format: cell-based
T3 sequence (O75751 1-556): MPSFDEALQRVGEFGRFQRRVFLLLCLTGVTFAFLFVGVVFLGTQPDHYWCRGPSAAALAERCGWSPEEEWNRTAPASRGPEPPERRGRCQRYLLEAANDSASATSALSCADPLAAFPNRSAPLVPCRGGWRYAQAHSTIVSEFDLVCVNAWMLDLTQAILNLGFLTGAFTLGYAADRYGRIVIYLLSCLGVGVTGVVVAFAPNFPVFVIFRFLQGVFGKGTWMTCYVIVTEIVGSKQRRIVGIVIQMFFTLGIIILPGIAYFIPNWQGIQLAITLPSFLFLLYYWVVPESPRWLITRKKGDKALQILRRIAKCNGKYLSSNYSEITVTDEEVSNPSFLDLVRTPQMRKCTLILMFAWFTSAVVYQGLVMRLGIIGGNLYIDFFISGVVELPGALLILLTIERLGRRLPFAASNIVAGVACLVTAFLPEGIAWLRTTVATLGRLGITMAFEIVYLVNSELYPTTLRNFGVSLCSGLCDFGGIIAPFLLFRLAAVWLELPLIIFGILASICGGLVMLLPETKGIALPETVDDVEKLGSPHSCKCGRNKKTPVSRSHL

MATE2-K [2] = target: T4, MATE2-K (Homo sapiens, UniProt Q86VL8); assay: Inhibition of MATE2-K transport of tetraethylammonium; format: cell-based
T4 sequence (Q86VL8 1-566 isoform Q86VL8-3): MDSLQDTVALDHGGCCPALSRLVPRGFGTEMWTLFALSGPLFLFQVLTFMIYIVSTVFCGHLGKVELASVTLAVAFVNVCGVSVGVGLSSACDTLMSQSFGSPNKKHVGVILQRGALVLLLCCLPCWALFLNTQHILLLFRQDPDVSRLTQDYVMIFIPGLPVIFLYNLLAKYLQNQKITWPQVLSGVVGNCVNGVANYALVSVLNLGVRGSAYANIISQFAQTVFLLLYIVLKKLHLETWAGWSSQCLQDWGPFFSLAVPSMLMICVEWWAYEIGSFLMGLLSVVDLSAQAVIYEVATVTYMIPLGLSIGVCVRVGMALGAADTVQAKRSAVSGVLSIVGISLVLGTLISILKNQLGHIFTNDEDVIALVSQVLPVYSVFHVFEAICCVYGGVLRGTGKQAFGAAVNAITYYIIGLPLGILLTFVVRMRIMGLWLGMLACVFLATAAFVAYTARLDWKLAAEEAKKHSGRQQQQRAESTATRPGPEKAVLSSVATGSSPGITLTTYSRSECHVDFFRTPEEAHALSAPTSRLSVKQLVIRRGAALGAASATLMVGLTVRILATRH

[3] = most prominent effects, clinical; cited from earlier work
[4] = more modest effects, clinical; cited from earlier work
OAT2 [5] = target: T1, OAT2; assay: Creatinine transport by OAT2 in transiently transfected MDCKII cells; format: cell-based
MATE1 = target: T5, MATE1 (Homo sapiens, UniProt Q96FL8); assay: Creatinine transport by MATE1 in transiently transfected MDCKII cells; format: cell-based
T5 sequence (Q96FL8 1-570): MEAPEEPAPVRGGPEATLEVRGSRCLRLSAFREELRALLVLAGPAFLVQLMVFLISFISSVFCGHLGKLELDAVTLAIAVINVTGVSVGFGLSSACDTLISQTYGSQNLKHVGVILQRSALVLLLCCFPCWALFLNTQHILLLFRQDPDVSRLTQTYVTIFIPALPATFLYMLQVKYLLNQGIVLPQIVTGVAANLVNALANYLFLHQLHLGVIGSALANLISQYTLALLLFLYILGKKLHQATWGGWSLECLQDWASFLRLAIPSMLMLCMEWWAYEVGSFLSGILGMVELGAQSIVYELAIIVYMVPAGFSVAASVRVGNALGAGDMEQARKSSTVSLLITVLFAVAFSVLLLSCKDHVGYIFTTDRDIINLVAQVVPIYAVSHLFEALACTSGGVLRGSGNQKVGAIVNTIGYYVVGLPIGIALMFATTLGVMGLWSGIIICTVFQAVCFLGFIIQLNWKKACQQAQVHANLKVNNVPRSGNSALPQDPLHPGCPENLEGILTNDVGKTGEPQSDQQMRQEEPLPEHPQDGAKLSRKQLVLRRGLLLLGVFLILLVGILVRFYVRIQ
Procedure, shortened: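 Transiently transfected polarized MDCKII cells were preincubated 20 min in Hank's balanced salt solution with 30 mmol/l NH4Cl. Uptake was started by adding creatinine, 31 μmol/l to 20 mmol/l, to the chamber matching the transporter's apical or basolateral expression. Cells were washed four times with ice-cold PBS and extracted in 1:1 acetonitrile:water. Intracellular substrate was counted radiometrically. Kinetic constants were fitted from concentration dependence over n⩾3 independent experiments.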

MATE2-K [6] = target: T4, MATE2-K; assay: Creatinine transport by MATE2-K in transiently transfected MDCKII cells; format: cell-based
OAT3 [7] = target: T6, OAT3 (Homo sapiens, UniProt Q8TCC7); format: cell-based; settings: transiently transfected HEK293 cells; data not shown
T6 sequence (Q8TCC7 1-542): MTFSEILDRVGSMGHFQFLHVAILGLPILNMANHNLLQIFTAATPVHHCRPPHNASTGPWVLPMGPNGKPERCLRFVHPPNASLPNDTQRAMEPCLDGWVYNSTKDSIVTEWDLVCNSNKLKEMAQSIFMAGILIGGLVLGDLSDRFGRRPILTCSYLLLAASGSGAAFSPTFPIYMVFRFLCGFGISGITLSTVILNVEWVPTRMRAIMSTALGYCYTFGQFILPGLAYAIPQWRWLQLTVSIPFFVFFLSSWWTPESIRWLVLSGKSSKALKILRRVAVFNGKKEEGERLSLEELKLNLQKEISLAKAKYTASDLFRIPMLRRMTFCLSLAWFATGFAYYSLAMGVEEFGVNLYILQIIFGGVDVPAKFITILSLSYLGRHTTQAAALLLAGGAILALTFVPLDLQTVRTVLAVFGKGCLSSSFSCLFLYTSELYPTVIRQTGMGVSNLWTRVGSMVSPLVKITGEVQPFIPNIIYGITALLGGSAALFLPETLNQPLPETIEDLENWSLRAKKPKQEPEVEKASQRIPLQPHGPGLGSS

OAT3 [8] = target: T6, OAT3; settings: human OAT3, transiently transfected HEK293 cells; cited from earlier work
[9] = substrate: CN1CC(=O)NC1=N; assay: Creatinine transport by OAT2 in transiently transfected MDCKII cells; format: cell-based, human; settings: other: creatinine transport by OAT2, transiently transfected cells
[10] = substrate: CN1CC(=O)NC1=N; assay: Creatinine transport by OCT2 in transiently transfected MDCKII cells; format: cell-based, human; settings: other: creatinine transport by OCT2, transiently transfected cells
[11] = substrate: CN1CC(=O)NC1=N; assay: Creatinine transport by OCT3 in transiently transfected MDCKII cells; format: cell-based, human; settings: other: creatinine transport by OCT3, transiently transfected cells

Molecule: CN/C(=N/CCSCc1nc[nH]c1C)NC#N [Cimetidine, cimetidine]
- IC50 (OAT2 [1]): 72.8 ± 17 µM
- IC50 (OCT2): 135 ± 16 µM
- IC50 (OCT3): 87.7 ± 55.1 µM
- IC50 (MATE2-K [2]): 46.6 ± 7.23 µM
- Decreases in creatinine clearance [3]: 15–34 ml/min per 1.73 m^2

Molecule: Cc1cc(/C=C/C#N)cc(C)c1Nc1ccnc(Nc2ccc(C#N)cc2)n1 [Rilpivirine, rilpivirine]
- Serum creatinine increases [4]: ~0.1 mg/dL

Molecule: CC(C)c1nc(CN(C)C(=O)N[C@H](C(=O)N[C@@H](Cc2ccccc2)C[C@H](O)[C@H](Cc2ccccc2)NC(=O)OCc2cncs2)C(C)C)cs1 [Ritonavir, ritonavir]
- Concentration-dependent inhibition of OAT2-dependent transport (OAT2 [1]; model substrate, curve could not be generated): lack of concentration-dependent inhibition

Molecule: COc1cc(Cc2cnc(N)nc2N)cc(OC)c1OC [Trimethoprim, trimethoprim]
- IC50 (OCT2): 68 ± 5.2 µM

Molecule: CN1CC(=O)NC1=N [creatinine]
- Vmax (OAT2 [5]; creatinine transport by OAT2): 117 × 10^4 pmol/min per mRNA copy number
- Transport rate for OAT2 relative to OCT2 (OAT2 [5]; physiological creatinine concentration (100 μmol/l), faster than OCT2): 4.7 fold
- Transport rate for OAT2 relative to OCT3 (OAT2 [5]; physiological creatinine concentration (100 μmol/l), faster than OCT3): 2.3 fold
- Vmax (MATE1; creatinine transport by MATE1): >2 × 10^4 pmol/min per mRNA copy number
- Km (MATE1; human, transiently transfected MDCKII cells expressing MATE1): > 2000 µM
- Vmax (MATE2-K [6]; creatinine transport by MATE2-K): >20 × 10^4 pmol/min per mRNA copy number
- Km (MATE2-K [6]; human, transiently transfected MDCKII cells expressing MATE2-K): > 2000 µM
- OAT3-dependent transport of creatinine (OAT3 [7]): no OAT3-dependent transport of creatinine was observed
- Increase in creatinine accumulation over mock transfection (OAT3 [8]): 60%

B1: OAT2 (Homo sapiens) (protein)
chain: MGFEELLEQVGGFGPFQLRNVALLALPRVLLPLHFLLPIFLAAVPAHRCALPGAPANFSHQDVWLEAHLPREPDGTLSSCLRFAYPQALPNTTLGEERQSRGELEDEPATVPCSQGWEYDHSEFSSTIATESQWDLVCEQKGLNRAASTFFFAGVLVGAVAFGYLSDRFGRRRLLLVAYVSTLVLGLASAASVSYVMFAITRTLTGSALAGFTIIVMPLELEWLDVEHRTVAGVLSSTFWTGGVMLLALVGYLIRDWRWLLLAVTLPCAPGILSLWWVPESARWLLTQGHVKEAHRYLLHCARLNGRPVCEDSFSQEAVSKVAAGERVVRRPSYLDLFRTPRLRHISLCCVVVWFGVNFSYYGLSLDVSGLGLNVYQTQLLFGAVELPSKLLVYLSVRYAGRRLTQAGTLLGTALAFGTRLLVSSDMKSWSTVLAVMGKAFSEAAFTTAYLFTSELYPTVLRQTGMGLTALVGRLGGSLAPLAALLDGVWLSLPKLTYGGIALLAAGTALLLPETRQAQLPETIQDVERKSAPTSLQEEEMPMKQVQN
- Km [9]: 986 ± 177 µM

B2: OCT2 (Homo sapiens) (protein)
chain: MPTTVDDVLEHGGEFHFFQKQMFFLLALLSATFAPIYVGIVFLGFTPDHRCRSPGVAELSLRCGWSPAEELNYTVPGPGPAGEASPRQCRRYEVDWNQSTFDCVDPLASLDTNRSRLPLGPCRDGWVYETPGSSIVTEFNLVCANSWMLDLFQSSVNVGFFIGSMSIGYIADRFGRKLCLLTTVLINAAAGVLMAISPTYTWMLIFRLIQGLVSKAGWLIGYILITEFVGRRYRRTVGIFYQVAYTVGLLVLAGVAYALPHWRWLQFTVSLPNFFFLLYYWCIPESPRWLISQNKNAEAMRIIKHIAKKNGKSLPASLQRLRLEEETGKKLNPSFLDLVRTPQIRKHTMILMYNWFTSSVLYQGLIMHMGLAGDNIYLDFFYSALVEFPAAFMIILTIDRIGRRYPWAASNMVAGAACLASVFIPGDLQWLKIIISCLGRMGITMAYEIVCLVNAELYPTFIRNLGVHICSSMCDIGGIITPFLVYRLTNIWLELPLMVFGVLGLVAGGLVLLLPETKGKALPETIEEAENMQRPRKNKEKMIYLQVQKLDIPLN
- Km [10]: 1860 ± 370 µM

B3: OCT3 (Homo sapiens) (protein)
chain: MPSFDEALQRVGEFGRFQRRVFLLLCLTGVTFAFLFVGVVFLGTQPDHYWCRGPSAAALAERCGWSPEEEWNRTAPASRGPEPPERRGRCQRYLLEAANDSASATSALSCADPLAAFPNRSAPLVPCRGGWRYAQAHSTIVSEFDLVCVNAWMLDLTQAILNLGFLTGAFTLGYAADRYGRIVIYLLSCLGVGVTGVVVAFAPNFPVFVIFRFLQGVFGKGTWMTCYVIVTEIVGSKQRRIVGIVIQMFFTLGIIILPGIAYFIPNWQGIQLAITLPSFLFLLYYWVVPESPRWLITRKKGDKALQILRRIAKCNGKYLSSNYSEITVTDEEVSNPSFLDLVRTPQMRKCTLILMFAWFTSAVVYQGLVMRLGIIGGNLYIDFFISGVVELPGALLILLTIERLGRRLPFAASNIVAGVACLVTAFLPEGIAWLRTTVATLGRLGITMAFEIVYLVNSELYPTTLRNFGVSLCSGLCDFGGIIAPFLLFRLAAVWLELPLIIFGILASICGGLVMLLPETKGIALPETVDDVEKLGSPHSCKCGRNKKTPVSRSHL
- Km [11]: 1320 ± 380 µM
